Measurements from different studies.
Compare with care: the assays were run in different laboratories.
Target: Tyrosine-protein kinase Fes/Fps (FES, Homo sapiens, UniProt P07332)

Cc1cnn2ncc(-c3ccnc(N(C)C)n3)c2c1  remaining binding (binding; 1 µM): 93%
O=C(O)[C@H]1[C@H](Cn2nnc3ccccc3c2=O)CC[C@@H]1C(=O)c1ccc(OCCC2CCOCC2)cc1  remaining binding (cell-free assay; competition with immobilised ligand; 1 µM): 100%
N[C@H]1CCN(c2nccc(-c3cnn4ncccc34)n2)C1  remaining binding (binding; 1 µM): 100%
CCN1CCN(Cc2ccc(C(=O)Nc3ccc(C)c(Oc4ccc5c(c4)CC(=O)N5)c3)cc2C(F)(F)F)CC1  remaining binding (binding; competition with immobilised ligand; 1 µM): 97%
COc1cnc(Nc2cccc(S(N)(=O)=O)c2)nc1N1CCN(c2ccccc2)CC1  remaining binding (binding; competition with immobilised ligand; 1 µM): 100%
COc1cc(-c2cn(C3CCc4c(F)cccc4N(CC(F)(F)F)C3=O)nn2)ccc1-n1cnc(C)c1 (stereo not shown)  remaining binding (cell-free assay; competition with immobilised ligand; 1 µM): 100%
CC1CCCN1c1nccc(-c2cnn3ncccc23)n1 (stereo not shown)  remaining binding (binding; 1 µM): 100%
Cc1cnc(Nc2ccc(C(=O)N3CCC(N4CCCC4)CC3)cc2)nc1-c1cc2ccccc2s1  remaining binding (binding; competition with immobilised ligand; 1 µM): 52%
O=C(Nc1c[nH]nc1C(=O)NC1CCNCC1)c1cc(F)cc(F)c1  remaining binding (binding; competition with immobilised ligand; 1 µM): 100%
Cn1nc(C(=O)NCc2ccc(C(=O)O)cc2)cc1-c1ccc2[nH]ccc2c1  remaining binding (cell-free assay; competition with immobilised ligand; 0.1 µM): 95%
O=C(c1ccc(Nc2nccc(-c3cc4ccccc4s3)n2)cc1)N1CCC(N2CCCC2)CC1  remaining binding (binding; competition with immobilised ligand; 1 µM): 93%
CS(=O)(=O)N1CCCC(NC(=O)[C@H](CCC2CCCCC2)NC(=O)c2ccc(CNc3ncnc4c3nnn4-c3ccccc3)cc2)C1 (stereo partly shown)  remaining binding (cell-free assay; competition with immobilised ligand; 0.1 µM): 87%
C[C@@H]1CCN(c2nccc(-c3cnn4ncccc34)n2)C1  remaining binding (binding; 1 µM): 100%
c1cncc(-c2cccc(Nc3nccc(NC4CCCCC4)n3)c2)c1  remaining binding (binding; competition with immobilised ligand; 10 µM): 80%
COc1ncc2cc3ccccc3nc2c1C#N  remaining binding (cell-free assay; competition with immobilised ligand; 5 µM): 100%
Cc1nccc(COC(=O)N2C[C@@H]3[C@@H](CNC(=O)c4ccc5[nH]nnc5c4)[C@@H]3C2)n1  remaining binding (cell-free assay; competition with immobilised ligand; 1 µM): 99%
c1cnn2ncc(-c3ccnc(N4CCC45COC5)n3)c2c1  remaining binding (binding; 1 µM): 95%
CC(C)(O)c1cncc(-c2nc3ccc(F)cc3n2C2CC2)c1  remaining binding (cell-free assay; competition with immobilised ligand; 1 µM): 100%
CN(CCCC(F)(F)F)c1nccc(-c2cnn3ncccc23)n1  remaining binding (binding; 1 µM): 95%
CNC(=O)Nc1ccc2c(c1)[C@@]1(CC2)OC(=O)N(CC(=O)N(Cc2ccc(F)cc2)[C@@H](C)C(F)(F)F)C1=O  remaining binding (cell-free assay; competition with immobilised ligand; 1 µM): 85%
CN(c1nccc(-c2cnn3ncccc23)n1)C1CC1  remaining binding (binding; 1 µM): 100%
O=C(c1ccc(Nc2ncc(Cl)c(-c3ccc(Cl)s3)n2)cc1)N1CCC(N2CCCC2)CC1  remaining binding (binding; competition with immobilised ligand; 1 µM): 59%
